From PubChem BioAssay
Redox H2O2 prof = compounds producing H2O2 with reducing agent – biochemical, NIH compound library profiling, artefact control for MLSCN library redox annotation, primary screen; DTT-dependent redox cycling H2O2, phenol red/HRP absorbance; 100% = 100 µM peroxide control, 0% = buffer; activation, % at 10 µM; hit rate 0.03% among 200,000;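 active = activation of at least 50% relative to the plate's high and low controls in the primary single-dose screen; inactive = activation below 50%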;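 note: compound incubated with DTT at 0.8 mM final as the reducing agent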
Lmaj promast = reduces viability of Leishmania major promastigotes | resazurin fluorescence viability | inhibition, % at 10 µM | hit rate 9% among 200,000;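 note: promastigotes grown with compound for 44 hours at 28 °C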
G6PDH counter = counter-screen for G6PDH assay hits: L. mesenteroides G6PDH inhibition; Purified L. mesenteroides G6PDH, diaphorase/resazurin coupled fluorescence, 45 min; inhibition, % at 5 µM; hit rate 0.12% among 200,000
PfGluPho inh = PfG6PD (Plasmodium falciparum) enzyme inhibition. PfGluPho enzyme, NADPH resazurin-diaphorase fluorescence. hit rate 0.78% among 350,000. AID 504690. inhibition, % at 20 µM;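 active = inhibition reaching at least a set limit at 20 µM in the primary screen, cut at about 59% in these data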;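 note: 0% = DMSO wells with substrate and 100% = DMSO wells lacking glucose-6-phosphate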
Diaph inh CS = inhibits diaphorase or chemically oxidizes, flagging diaphorase assay artifacts; diaphorase resazurin-to-resorufin fluorescence, NADH, 16 min; bacterial (C. kluyveri) enzyme, not human; inhibition, % at 20 µM; hit rate 0.69% among 190,000; AID 1217;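 active = primary screen inhibition at 20 µM above a set limit, cut at about 50% in these data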;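 note: plate controls were DMSO with full reaction for no effect and wells lacking NADH for full effect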
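Detection: fluorescence of resorufin formed from resazurin, Ex 544/Em 590 nm; test system: Clostridium kluyveri diaphorase enzyme; amount: 0.14 U/mL diaphorase, enzyme working solution; times: 16-min room-temperature incubation before reading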
Diaphorase act = counter-screen for diaphorase-based assays: diaphorase activators and chemical reducers. Diaphorase/resazurin coupled assay, resorufin fluorescence, 16 min; hits give high values; 1 = vehicle wells, 0 = NADH-free wells. activation factor at 20 µM. hit rate 0.005% among 190,000;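 active = diaphorase activity raised at least twofold by the compound at 20 µM; inactive = activation factor below 2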
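test system = bacterial diaphorase enzyme (C. kluyveri) | quantity = enzyme 0.07 U/mL final | reagent = NADH substrate 0.114 mM plus resazurin dye 0.1 mM, final | incubation = 16 min enzyme reaction, ambient temperature | buffer or medium = HEPES pH 7.4 buffer with MgCl2 and Tween 20 | signal = fluorescence of resorufin, 544 nm excitation, 590 nm emission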
Numbers without * were called inactive; nt = no result shown. The entries come from a sample that favours hits as a whole. Cut-off read from the data, not from the text of the source, unless noted: active = inhibition above about 50%; inactive = the rest.

SMILES | Redox H2O2 prof | Lmaj promast | G6PDH counter | PfGluPho inh | Diaph inh CS | Diaphorase act
COc1ccc(CN(C)C(=O)c2ccc(OCC(=O)Nc3cccc(C(F)(F)F)c3)c(OC)c2)cc1 | nt | nt | nt | 20.7 | nt | nt
COc1cc(C(=O)ON=C2C(C)=CC(=O)C=C2C)cc(OC)c1OC | 0.0 | 74.1* | 2.2 | 50.0 | 75.9* | 0.2
CCOc1ccccc1NC(=O)COC(=O)CSc1ccc(Cl)cc1 | nt | 56.7* | -1.1 | 2.1 | 24.5 | 0.8
CCOC(=O)C1(Cc2ccccc2)CCN(Cc2cccn2-c2cccnc2)CC1 | -0.2 | 18.1 | 11.2 | 2.3 | 21.9 | 0.8
Cc1nonc1OCC(C)(COc1nonc1C)NC(=O)c1ccccc1 | 0.6 | -5.0 | 4.1 | -3.7 | 0.1 | 1
Fc1ccccc1CN1CCCN(C(=S)Nc2cccc(Cl)c2)C1 | -1.4 | 86.3* | 3.3 | 9.0 | -0.5 | 1
S=C(NCc1ccc(Cl)cc1)NC1CCN(Cc2ccccc2)CC1 | 0.8 | 80.0* | -3.5 | 9.4 | 4.6 | 1
COc1cccc(N/C(SCc2cccc([N+](=O)[O-])c2)=C(/C#N)C(N)=O)c1 | 1.0 | 94.5* | -4.1 | 35.1 | 24.4 | 0.8
CC(OC(=O)c1ccc(Cl)nc1)C(=O)Nc1ccc2c(c1)OCO2 (stereo not drawn) | nt | nt | nt | 13.6 | nt | nt
CCCCOc1ccc(CN2CCCCC2)cc1 | -0.6 | 93.1* | 13.7 | -9.1 | 14.8 | 0.9
Cc1[nH]n2c(=O)c3c(nc2c1-c1ccccc1)CCC3 | -2.3 | 22.3 | 16.4 | -9.6 | 10.1 | 0.9
Cc1ccc(S(=O)(=O)/N=C(/Nc2ccc([N+](=O)[O-])cc2[N+](=O)[O-])c2ccccc2)cc1 | nt | nt | nt | -3.5 | nt | nt
CN1CCN(CC(=O)n2c3c(c4ccccc42)CCCC3)CC1 | 1.5 | 75.3* | 28.7 | 17.9 | 27.5 | 0.7
O=C(NCCc1ccc(F)cc1)C1CCN(C(=O)Nc2ccccc2)CC1 | nt | nt | nt | -4.8 | nt | nt
CCCCCCn1c2c(c(=N)c3c1CCC3)CCC2 | 1.9 | 100.5* | -2.5 | -19.7 | 16.7 | 0.8
COc1ccc(CCNC(=O)c2ccc(Cl)c(S(=O)(=O)N(C)c3ccccc3)c2)cc1 | 0.3 | 98.1* | 5.9 | 18.3 | 15.1 | 0.8
CC1=C(C(=O)Nc2ccccc2)C(c2cccnc2)n2ncnc2N1 (stereo not drawn) | 0.7 | -1.6 | 8.5 | 0.7 | 11.4 | 0.9
O=c1cc(N2CCCCC2)c(-c2ccccc2)nn1Cc1cccc(Cl)c1 | -11.4 | 40.8 | 6.6 | -19.6 | 20.2 | 0.8
NC(=O)c1cc2cc([N+](=O)[O-])ccc2oc1=O | -2.2 | -2.4 | 2.7 | -10.2 | -0.3 | 1
N#CNC(=Nc1ccc(Cl)cc1)Oc1ccccc1 | nt | nt | nt | -5.6 | nt | nt
COc1ccc(N(CC(=O)Nc2nc3ccc(C)cc3s2)S(=O)(=O)c2c(C)nn(C)c2C)cc1 | -2.0 | 65.9* | -1.3 | 2.4 | 19.6 | 0.8
CCOC(=O)c1[nH]n(-c2ccc(Cl)cc2)c(=O)c1C | 4.0 | 52.2* | -2.3 | 9.6 | 9.1 | 0.9
COc1n[nH]c(C(=O)Nc2cc(F)ccc2C)c1[N+](=O)[O-] | -0.9 | 16.6 | 7.9 | -5.5 | -3.7 | 1
CC1C(=O)N2CCCc3cc(NS(=O)(=O)c4ccccc4)cc1c32 (stereo not drawn) | nt | nt | nt | 1.1 | nt | nt
COC(=O)c1ccc(C(=O)OC)c(NC(=O)COC(=O)C2CC2C)c1 (stereo not drawn) | -0.2 | 75.8* | 2.6 | -7.6 | 8.5 | 0.9
SMILES | Redox H2O2 prof | Lmaj promast | G6PDH counter | PfGluPho inh | Diaph inh CS | Diaphorase act
CCn1c2ccccc2c2cc(CNCc3ccc(OC)cc3OC)ccc21 | 2.8 | 80.8* | -5.5 | 2.5 | -23.6 | 1.2
COc1cc(-n2c(=O)c3ccccc3n(CC(=O)c3ccc(F)cc3)c2=O)cc(OC)c1OC | -0.2 | -0.9 | 4.8 | -2.8 | 5.4 | 0.9
Cc1ccc(OCCCN2CCOCC2)c([N+](=O)[O-])c1 | -0.2 | 88.5* | 7.6 | -10.6 | 22.9 | 0.8
O=C(Nc1cccnc1)C1CCC(CNS(=O)(=O)c2cccc3nsnc23)CC1 (stereo not drawn) | nt | nt | nt | -9.2 | nt | nt
CCCCOC(=O)C1=C(C)Nc2ncnn2C1c1cc(OC)ccc1OC (stereo not drawn) | -0.1 | 4.3 | -1.3 | 5.8 | 10.4 | 0.9
O=C(CCS(=O)(=O)c1ccccc1)Nc1nc(-c2ccccn2)cs1 | -3.1 | 92.1* | nt | 8.6 | nt | nt
Cc1ccc(S(=O)(=O)N2CCOCC2)cc1C(=O)Nc1ccc2c(c1)CCC2 | -0.6 | 52.3* | 0.6 | 0.8 | -0.8 | 1
CC1=NN(c2ccc(C(=O)OC(C)C)cc2)C(=O)/C1=C\C=C\c1ccco1 | -0.1 | 76.0* | 3.9 | 7.7 | 17.7 | 0.8
Cc1ccccc1C(=O)N1CCN(C(c2ccccc2)c2ccccc2)CC1 | nt | nt | nt | 9.0 | nt | nt
COc1ccc(NC(=O)CCN2C(=O)c3ccc([N+](=O)[O-])cc3C2=O)c(OC)c1 | nt | 89.9* | -0.1 | 21.1 | 14.1 | 0.9
OC(COc1ccccc1)Cn1c2ccccc2c2ccccc21 (stereo not drawn) | -0.3 | 69.6* | -20.2 | 27.4 | 19.3 | 0.8
COc1ccc(NC(=S)N(CCCN2CCCC2)Cc2cccn2Cc2ccc(Cl)cc2)cc1Cl | 1.0 | 100.5* | -8.8 | 22.2 | -34.7 | 1.3
CCOC(=O)c1c(/N=C/C2=C(O)CC(C)(C)CC2=O)sc(C(C)=O)c1C | 0.4 | -5.6 | -3.5 | 1.3 | 15.8 | 0.8
Cc1c(CCC(=O)NCCCn2ccnc2)c(=O)oc2cc3oc4c(c3cc12)CCCC4 | nt | nt | nt | -4.2 | nt | nt
O=C(NC1CCCc2ccccc21)C1CCN(S(=O)(=O)N2CCCCCC2)CC1 (stereo not drawn) | 0.5 | 2.9 | -0.7 | -11.6 | 19.4 | 0.8
CCN(CC)c1ccc(NC(=O)CCNC(=O)c2ccco2)cc1 | 0.0 | 89.9* | 3.2 | 6.1 | 13.7 | 0.9
COc1ccccc1-c1nc2n(n1)C(c1cccs1)C(C(=O)Nc1cccnc1)=C(C)N2 (stereo not drawn) | -0.6 | 98.5* | -20.3 | 1.0 | 25.5 | 0.7
CC(C)(CN1CCCCC1)NS(=O)(=O)c1ccc(Cl)cc1 | 2.1 | 90.1* | 3.4 | -8.3 | 3.3 | 1
O=C(Nc1ccccc1-c1nc2ccccc2s1)C1=COCCO1 | 0.6 | 0.7 | 16.9 | 0.9 | 11.7 | 0.9
